Laboratory results from ChEMBL document CHEMBL1151837, “Structural reassignment, absolute configuration, and conformation of hypurticin, a highly flexible polyacyloxy-6-heptenyl-5,6-dihydro-2H-pyran-2-one” (J Nat Prod, 2009).
Values after ≈ are worked out from the molar mass of the structure shown.

Experiments:
HeLa [1] = experiment: Cytotoxicity against human HeLa cells after 72 hrs by sulforhodamine B assay; assay type: functional, cell-based
Outline: (§1)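 Cells kept in RPMI 1640 with 10% FBS at 37 °C, 5% CO2, humidified. Log-phase cells treated in triplicate at 0.16–20.0 µg/mL for 72 h. Cell density read by sulforhodamine B. Value is the dose giving 50% inhibition of control growth (ED50). Ellipticine served as positive control.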

HEp-2 = experiment: Cytotoxicity against human Hep2 cells after 72 hrs by sulforhodamine B assay; assay type: functional, cell-based; conditions: HEp-2, 72 h; outline: as §1
KB = experiment: Cytotoxicity against human KB cells after 72 hrs by sulforhodamine B assay; assay type: functional, cell-based; outline: as §1
HeLa [2] = experiment: Cell cycle arrest in human HeLa cells assessed as accumulation at G1 phase at 10 times IC50 after 48 hrs by flow cytometry; assay type: functional
Outline: (§2)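 HeLa cells in log phase exposed 48 h to compound in DMSO at ten times its cytotoxicity IC50. Fixed in cold 70% (v/v) EtOH, then stained 12 h at 4 °C with Triton X-100, trisodium citrate and RNase A, and filtered through nylon mesh. DNA content measured by flow cytometry gives the percentage of cells in G1, S and G2.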

HeLa [3] = experiment: Cell cycle arrest in human HeLa cells assessed as accumulation at G2 phase at 10 times IC50 after 48 hrs by flow cytometry; assay type: functional; outline: as §2
HeLa [4] = experiment: Cell cycle arrest in human HeLa cells assessed as accumulation at S phase at 10 times IC50 after 48 hrs by flow cytometry; assay type: functional; outline: as §2

| Structure (SMILES) | IC50 (HeLa [1]) | IC50 (HEp-2) | IC50 (KB) | Activity (HeLa [2]) | Activity (HeLa [3]) | Activity (HeLa [4]) |
| --- | --- | --- | --- | --- | --- | --- |
| Cc1c2ccncc2c(C)c2c1[nH]c1ccccc12 [ELLIPTECINE] | 0.4 µg/mL (≈ 1.62 µM) | 0.4 µg/mL (≈ 1.62 µM) | 0.4 µg/mL (≈ 1.62 µM) |  |  |  |
| CC(=O)O[C@H](/C=C\[C@H]1CC=CC(=O)O1)C[C@@H](OC(C)=O)[C@H](C)OC(C)=O [HYPTOLIDE] | 2.8 µg/mL (≈ 7.6 µM) | 6.2 µg/mL (≈ 16.8 µM) | 3.6 µg/mL (≈ 9.77 µM) | 34% | 7% | 57% |
| CC(=O)O[C@H]([C@@H](OC(C)=O)[C@H](/C=C\[C@H]1CC=CC(=O)O1)OC(C)=O)[C@H](C)OC(C)=O [SPICIGEROIDE] | 15.9 µg/mL (≈ 37.3 µM) | 9.4 µg/mL (≈ 22 µM) | 5.4 µg/mL (≈ 12.7 µM) | 40% | 23% | 34% |
